Measured values taken from ChEMBL document CHEMBL2057119, “Small molecules that protect against β-amyloid-induced cytotoxicity by inhibiting aggregation of β-amyloid” (Bioorg Med Chem, 2012).
Calls of active or inactive are those of the source. The rule behind the calls is not given here.

Columns and labels:
[1] = Cytotoxicity against mouse HT22 cells assessed as viability at 10 uM after 18 hrs by MTT assay; format: cell-based, HT-22; conditions: read-out: Activity
Summary of the method: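 HT22 murine hippocampal cells were grown in DMEM with 10% FBS at 37 °C, 5% CO2, and plated at 5×10^3 cells/well. They were switched to plain DMEM and serum-starved for 1 h before exposure to compound at 10 µM for 18 h. MTT solution (5 mg/mL) was added for 4 h at 37 °C. Cells were solubilized in 50% DMF/10% SDS (pH 4.7) for 18 h, absorbance was read at 570/630 nm, and % cytotoxicity was calculated.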

[2] = target: T1, Amyloid-beta precursor protein (Homo sapiens, UniProt P05067); assay: Inhibition of amyloid beta (1 to 42) fibril formation at 10 uM after 1 hr by ThT spectrofluorometric analysis
Summary of the method: (§1)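 ThT diluted to 5 µM in 50 mM glycine buffer was then added. After 10 s of shaking, fluorescence was read at excitation 450 nm and emission 480 nm, as a measure of fibril formation.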

[3] = target: T1, Amyloid-beta precursor protein; assay: Inhibition of amyloid beta (1 to 42) fibril formation after 1 hr by ThT spectrofluorometric analysis; summary of the method: as §1
[4] = target: T1, Amyloid-beta precursor protein; assay: Inhibition of amyloid beta (25 to 35)-induced cell death in mouse HT22 cells at 10 uM after 18 hrs by MTT assay; format: cell-based; conditions: HT-22, values are per cent of control
Summary of the method: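 HT22 cells were plated at 5×10^3 cells/well, serum-starved in plain DMEM for 1 h, and pretreated with compound for 1 h. Aβ(25–35) was prepared as a 10 mM DMSO stock, diluted 10-fold in PBS, and aggregated for 1 h at room temperature. It was then added at a final 25 µM, and cells were incubated for 18 h. Viability was measured by MTT (4 h), then solubilization in DMF/SDS and absorbance at 570/630 nm.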

Mus musculus [5] = assay: Antialzheimer activity in ICR mouse assessed as increase in amyloid beta (1 to 42)-induced step-through latency at 100 mg/kg, po measured after 3 days by passive avoidance test; format: functional
Summary of the method: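 Male ICR mice got 50 µL of pre-aggregated Aβ(1–42) by ICV injection at 2.4 mm depth at bregma. The peptide was a 250 µM DMSO stock diluted in PBS to 10 nM and aggregated at 37 °C for 4 days. Oral compound was given at 100 mg/kg once daily, with testing on days 3–4. Training used a 0.25 mA, 3 s shock; step-through latency into the dark compartment was measured 24 h later. n = 10, mean ± SEM, t-test.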

Mus musculus [6] = assay: Antialzheimer activity in ICR mouse assessed as reduction in amyloid beta (1 to 42)-induced spontaneous memory loss at 100 mg/kg, po measured after 2 days by object recognition task relative to control; format: functional; set-up: scale not given: the % may be the effect or the level left
Summary of the method: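 Male ICR mice received ICV pre-aggregated Aβ(1–42) at 10 nM (50 µL, 2.4 mm depth at bregma), then compound at 100 mg/kg po once daily. Object recognition ran on days 2–3. Exploration was counted as the nose directed at an object within 2 cm and/or touching it, and objects were cleaned to avoid olfactory cues. Preference index = exploration time for new object / total exploration time. n = 10, mean ± SEM.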

Mus musculus [7] = assay: Antialzheimer activity in ICR mouse assessed as reduction in amyloid beta (1 to 42)-induced spontaneous memory loss at 100 mg/kg, po measured after 2 days by Y-maze test; format: functional; set-up: scale not given: the % may be the effect or the level left
Summary of the method: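 Aβ(1–42) at 10 nM in PBS (from a 250 µM DMSO stock) was aggregated at 37 °C for 6 days, then injected ICV (50 µL, 2.4 mm depth at bregma) into male ICR mice. Compound was given at 100 mg/kg po once daily, and the Y-maze test was on day 2. Each mouse explored a three-arm maze freely for 8 min. An entry counted when all four limbs were in an arm; spontaneous alternation was scored as three consecutive different-arm entries. n = 10, mean ± SEM.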

[8] = target: T1, Amyloid-beta precursor protein; assay: Inhibition of amyloid beta (1 to 42) aggregation at 2 uM after 2 hrs by SDS-PAGE and PICUP technique
Summary of the method: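 Aβ(1–42) was monomerized in HFIP (0.5 mM), dried, and redissolved in DMSO. It was incubated at 25 µM final in PBS (pH 7.3) with compound at 2 µM final for 2 h at 37 °C. Samples were photo-cross-linked (PICUP) with ammonium persulfate and Ru(bpy)3Cl2 using three 1 s irradiations, quenched, and boiled. Products were resolved on a 10–20% tris-tricine gel and silver-stained.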

Mus musculus [9] = assay: Antialzheimer activity in amyloid beta (1 to 42)-challenged ICR mouse assessed as decrease in escape latency at 100 mg/kg, po measured after 7 days by water maze test; format: functional, organism-based; set-up: dose 100 mg/kg
Summary of the method: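 Male ICR mice were injected ICV with 50 µL of pre-aggregated Aβ(1–42) at 10 nM. Compound was then supplied for 7 days in pellet feed, each pellet containing 3 mg. Water maze training ran on days 3–7, and escape latency was recorded across training sessions. n = 10, mean ± SEM.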

T1 sequence (P05067 whole entry): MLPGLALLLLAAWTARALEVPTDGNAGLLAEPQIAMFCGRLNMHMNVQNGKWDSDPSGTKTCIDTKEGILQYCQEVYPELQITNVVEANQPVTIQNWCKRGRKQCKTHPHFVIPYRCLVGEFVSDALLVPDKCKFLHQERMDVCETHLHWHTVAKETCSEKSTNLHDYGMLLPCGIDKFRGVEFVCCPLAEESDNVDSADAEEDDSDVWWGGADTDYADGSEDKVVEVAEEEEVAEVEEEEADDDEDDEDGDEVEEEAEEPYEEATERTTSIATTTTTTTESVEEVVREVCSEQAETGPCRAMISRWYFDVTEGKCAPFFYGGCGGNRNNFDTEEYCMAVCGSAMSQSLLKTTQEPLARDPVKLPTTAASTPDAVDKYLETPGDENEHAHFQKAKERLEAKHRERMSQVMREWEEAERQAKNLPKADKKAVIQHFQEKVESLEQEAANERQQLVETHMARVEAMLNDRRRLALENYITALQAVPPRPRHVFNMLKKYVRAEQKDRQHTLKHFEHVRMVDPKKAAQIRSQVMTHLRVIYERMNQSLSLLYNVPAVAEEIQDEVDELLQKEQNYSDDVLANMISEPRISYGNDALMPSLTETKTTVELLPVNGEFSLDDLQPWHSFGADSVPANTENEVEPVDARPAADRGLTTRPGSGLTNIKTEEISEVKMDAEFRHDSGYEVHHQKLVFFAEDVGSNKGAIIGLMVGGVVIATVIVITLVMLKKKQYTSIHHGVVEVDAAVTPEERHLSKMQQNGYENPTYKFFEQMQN

Compound	viability at 18 h, 10 µM [1] [%]	inhibition [2] [%]	other results
COc1nc(/C=C/c2ccc(OC)c(O)c2)cc(/C=C/c2ccc(OC)c(O)c2)n1	98.4	55	
CN(C)c1cc(/C=C/c2cc(O)cc(/C=C/c3ccc(O)c(N(C)C)c3)c2)ccc1O	66	74.2	
CSc1nc(/C=C/c2ccc(O)cc2)cc(/C=C/c2ccc(O)cc2)n1	65.3	67.4	
CSc1nc(/C=C/c2cccc(O)c2)cc(/C=C/c2cccc(O)c2)n1	43.7		
CSc1nc(/C=C/c2ccccc2)cc(/C=C/c2ccccc2)n1		11.6	
CN(C)c1cc(/C=C/c2cccc(/C=C/c3ccc(O)c(N(C)C)c3)c2)ccc1O	95.7	63.9	
CSc1nc(/C=C/c2ccc(N(C)C)c(O)c2)cc(/C=C/c2ccc(N(C)C)c(O)c2)n1	85.3	88.8	IC50 [3]: 1.1 µM
Oc1ccc(/C=C/c2cc(O)cc(/C=C/c3ccc(O)cc3)c2)cc1	37.4	80.7	IC50 [3]: 1.6 µM
COc1nc(/C=C/c2cccc(O)c2)cc(/C=C/c2cccc(O)c2)n1	45.9		
COc1nc(/C=C/c2ccc(O)cc2)cc(/C=C/c2ccc(O)cc2)n1	101	67.4	
COc1cc(/C=C/c2cccc(/C=C/c3ccc(O)c(OC)c3)c2)ccc1O	74.8	71.5	
Oc1cccc(/C=C/c2cc(/C=C/c3cccc(O)c3)ncn2)c1	142	14.1	
CSc1nc(/C=C/c2ccc(O)c(N(C)C)c2)cc(/C=C/c2ccc(O)c(N(C)C)c2)n1	77.3	78.6	
C(=C\c1cc(/C=C/c2ccccc2)ncn1)/c1ccccc1		47.4	
COc1nc(/C=C/c2ccc(N(C)C)c(O)c2)cc(/C=C/c2ccc(N(C)C)c(O)c2)n1	101	90.4	viability, % of control [4]: 67.4%; IC50 [3]: 0.8 µM
Oc1cc(/C=C/c2ccccc2)cc(/C=C/c2ccccc2)c1		19.8	
CN(C)c1ccc(/C=C/c2cc(/C=C/c3ccc(N(C)C)c(O)c3)ncn2)cc1O	133	93.7	Time (Mus musculus [5]): 118 s; Activity (Mus musculus [6]): 7%; Activity (Mus musculus [7]): 67%; inhibition [8]: Active; Activity (Mus musculus [9]): Active; viability, % of control [4]: 76.6%; IC50 [3]: 3.4 µM
COc1cc(/C=C/c2cc(/C=C/c3ccc(O)c(OC)c3)nc(SC)n2)ccc1O	79	67.6	
